Key:
[1] = tested on: NCI-60 human tumor cell line panel (Homo sapiens); assay: Mean concentration causing inhibition of cell growth in the NCI-60 human tumor cell line panel.
[2] = tested on: Melanoma cell; assay: Inhibitory activity against melanoma cell line; format: functional, cell-based; settings: for IC50: Homo sapiens, Melanoma cell; for Log IC50: melanoma cell
[3] = tested on: Breast carcinoma cell; assay: Inhibitory activity against breast cell line; format: functional, cell-based; settings: for IC50: Homo sapiens, Breast carcinoma cell; for Log IC50: breast carcinoma cell
[4] = tested on: Prostate cell; assay: Inhibitory activity against prostate cell line; format: functional, cell-based; settings: for IC50: Homo sapiens, Prostate cell
[5] = tested on: Renal cell; assay: Inhibitory activity against renal cell line; format: functional, cell-based; settings: for IC50: Homo sapiens, Renal cell; for Log IC50: renal cell
[6] = tested on: Colon cell; assay: Inhibitory activity against Colon cell line; format: functional, cell-based; settings: for IC50: Homo sapiens, Colon cell; for Log IC50: colon cell
[7] = tested on: CNS cell; assay: Inhibitory activity against CNS cell line; format: functional, cell-based; settings: for IC50: Homo sapiens, CNS cell; for Log IC50: cns cell
[8] = tested on: Ovarian carcinoma cell; assay: Inhibitory activity against ovarian cell line; format: functional, cell-based; settings: for IC50: Homo sapiens, Ovarian carcinoma cell
[9] = tested on: Panel leukemia (Carcinoma cell lines); assay: Inhibitory activity against leukemia cell line; format: functional, cell-based; settings: for IC50: Homo sapiens, Panel leukemia (Carcinoma cell lines); for Log IC50: panel leukemia (carcinoma cell lines)
[10] = tested on: NCI-60 human tumor cell line panel (Homo sapiens); assay: Cytostatic effect in NCI-60 human tumor cell lines.; set-up: unit not given here
[11] = tested on: 3Y1 cell line; assay: Cytotoxicity in 3Y1 cells.; format: functional, Rattus norvegicus; set-up: unit not given here
How it was run: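 Rat normal fibroblast 3Y1 cells grown in Dulbecco's modified MEM with 10% fetal calf serum, 5% CO2, humidified. Exponentially growing cells exposed to compounds for 24 h. Relative cell number = cell number at 24 h per initial cell number at 0 h × 100; DNA content distribution read by laser scanning cytometry.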

[12] = tested on: non-small-cell lung cancer cell lines (Homo sapiens); assay: Inhibitory activity against non-small-cell lung cancer cell lines; settings: for IC50: Homo sapiens
[13] = tested on: NCI-60 human tumor cell line panel (Homo sapiens); assay: Mean averaged concentration for total growth inhibition, which signifies cytostatic effect

| Compound | GI50 ([1]; Homo sapiens, NCI-60 panel) [µM] | IC50 [2] [µM] | IC50 [3] [µM] | IC50 [4] [µM] | IC50 [5] [µM] | IC50 [6] [µM] | IC50 [7] [µM] | IC50 [8] [µM] | IC50 [9] [µM] | TGI [10] | LC50 [11] | IC50 [12] [µM] | also measured |
| --- | --- | --- | --- | --- | --- | --- | --- | --- | --- | --- | --- | --- | --- |
| COc1cc([C@@H]2c3[nH]c4ccccc4c3C[C@H]3C(=O)N4CCC[C@H]4C(=O)N23)cc(OC)c1O | > 100 | > 100 | > 100 | > 100 | > 100 | > 100 | > 100 | > 100 | > 100 | >-4 | >-4 | > 100 |  |
| O=C1[C@@H]2CCCN2C(=O)[C@H](Cc2c[nH]c3ccccc23)N1C/C=C/c1ccccc1 | 31.6 | 43.7 | 27.5 | 39.8 | 35.5 | 35.5 | 37.2 | 44.7 | 22.9 | -4.07 | -4.01 | 32.4 |  |
| COc1cc(CN2C(=O)[C@@H]3CCCN3C(=O)[C@@H]2Cc2c[nH]c3ccccc23)cc(OC)c1O | 91.2 | 95.5 | 95.5 | > 100 | > 100 | 87.1 | > 100 | > 100 | 64.6 |  | >-4 | 87.1 | TGI [13]: >-4 |
| CC(C)C[C@H]1c2[nH]c3ccccc3c2C[C@H]2C(=O)N3CCC[C@H]3C(=O)N21 | 70.8 | 87.1 | 63.1 | 83.2 | 74.1 | 67.6 | 83.2 | 79.4 | 36.3 |  | >-4 | 77.6 |  |
| O=C1[C@@H]2Cc3c([nH]c4ccccc34)[C@H](c3ccccc3)N2C(=O)[C@@H]2CCCN12 | 47.9 | 51.3 | 36.3 | 85.1 | 42.7 | 41.7 | > 100 | 57.5 | 13.8 | >-4 | >-4 | 63.1 |  |
| COc1cc([C@@H]2c3[nH]c4ccccc4c3C[C@H]3C(=O)N4CCC[C@H]4C(=O)N23)cc(OC)c1OC | 66.1 | 87.1 | 46.8 | 72.4 | 77.6 | 74.1 | 74.1 | 77.6 | 32.4 | -4.01 | >-4 | 69.2 |  |
| COc1cc([C@H]2c3[nH]c4ccccc4c3C[C@H]3C(=O)N4CCC[C@H]4C(=O)N23)cc(OC)c1O | 53.7 | 55 | 46.8 | 66.1 | 44.7 | 89.1 | 33.1 | 39.8 | 100 | >-4.03 | >-4 | 40.7 |  |
| O=C1[C@@H]2Cc3c([nH]c4ccccc34)[C@@H](c3ccccc3)N2C(=O)[C@@H]2CCCN12 | 51.3 | 50.1 | 49 | 63.1 | 50.1 | 45.7 | 61.7 | 56.2 | 40.7 | >-4 | >-4 | 52.5 |  |
| CC(C)C[C@@H]1c2[nH]c3ccccc3c2C[C@H]2C(=O)N3CCC[C@H]3C(=O)N12 | 93.3 | > 100 | 87.1 | > 100 | 97.7 | > 100 | 85.1 | > 100 | 77.6 | >-4 | >-4 | 93.3 |  |
| O=C1[C@H](Cc2c[nH]c3ccccc23)N(Cc2ccccc2)C(=O)[C@@H]2CCCN12 | 97.7 | > 100 | > 100 | > 100 | > 100 | > 100 | > 100 | > 100 | 85.1 | >-4 | >-4 | > 100 |  |
| COc1cc([C@H]2c3[nH]c4ccccc4c3C[C@H]3C(=O)N4CCC[C@H]4C(=O)N23)cc(OC)c1OC | 87.1 | 93.3 | 97.7 | 91.2 | 95.5 | 93.3 | 95.5 | 72.4 | 64.6 | >-4 | >-4 | 70.8 |  |
| COc1cc(CN2C(=O)[C@@H]3CCCN3C(=O)[C@@H]2Cc2c[nH]c3ccccc23)cc(OC)c1OC | 30.9 | 28.8 | 33.9 | 57.5 | 30.2 | 30.2 | 27.5 | 40.7 | 13.2 | -4.04 | -4.01 | 42.7 |  |
| COc1cc([C@@H]2c3[nH]c4ccccc4c3C[C@H]3C(=O)NCC(=O)N23)cc(OC)c1O (relative stereo) | 50.1 | 45.7 | 49 | 70.8 | 55 | 46.8 | 38 | 66.1 | 38 | -4.01 | >-4 | 56.2 |  |
| COc1cc([C@H]2c3[nH]c4ccccc4c3C[C@H]3C(=O)NCC(=O)N23)cc(OC)c1OC (relative stereo) | 95.5 | > 100 | 93.3 | > 100 | 95.5 | > 100 | > 100 | > 100 | 72.4 | >-4 | >-4 | > 100 |  |
| COc1cc([C@H]2c3[nH]c4ccccc4c3C[C@H]3C(=O)NCC(=O)N23)cc(OC)c1O (relative stereo) | > 100 | > 100 | > 100 | > 100 | > 100 | > 100 | > 100 | > 100 | > 100 | >-4 | >-4 | > 100 |  |
| COc1cc([C@@H]2c3[nH]c4ccccc4c3C[C@H]3C(=O)NCC(=O)N23)cc(OC)c1OC (relative stereo) | 5.89 | 6.76 | 6.31 | 5.5 | 13.8 | 4.37 | 3.72 | 5.89 | 2.29 | -4.26 | -4.04 | 7.59 |  |
| CC(C)=CCN1C(=O)[C@@H]2CCCN2C(=O)[C@@H]1Cc1c[nH]c2ccccc12 (stereo in doubt) | 85.1 | > 100 | 89.1 | > 100 | > 100 | 95.5 | > 100 | > 100 | 61.7 | -4.01 | >-4 | 97.7 |  |
| CC(C)=C[C@H]1c2[nH]c3ccccc3c2C[C@H]2C(=O)N3CCC[C@H]3C(=O)N21 (stereo in doubt) [DEMETHOXYFUMITREMORGIN C] |  |  |  |  |  |  |  |  |  |  |  |  | GI50 [1]: 95.5 µM; Log IC50 [2]: > -4; Log IC50 [3]: > -4; Log IC50 ([4]; prostate cell): > -4; Log IC50 [5]: > -4; Log IC50 [6]: -4.02; Log IC50 [7]: -4; Log IC50 ([8]; ovarian carcinoma cell): > -4; Log IC50 [9]: -4.16; Log IC50 [12]: -4.03 |
| CC(C)=C[C@H]1c2[nH]c3ccccc3c2C[C@H]2C(=O)N3CCC[C@H]3C(=O)N21 (stereo in doubt; 3) [DEMETHOXYFUMITREMORGIN C] |  |  |  | 50.1 |  | 53.7 |  | 70.8 | 34.7 | -4.02 | >-4 | 52.5 | GI50 [1]: 43.7 µM; Log IC50 [2]: -4.32; Log IC50 [3]: -4.43; Log IC50 [5]: -4.61; Log IC50 [7]: -4.36 |
| CC(C)=CCN1C(=O)[C@@H]2CCCN2C(=O)[C@@H]1Cc1c[nH]c2ccccc12 (stereo in doubt; 5a) |  |  |  |  |  |  |  |  |  | >-4 |  |  | GI50 [1]: > 100 µM; Log IC50 [3]: > -4; Log IC50 [6]: > -4; Log IC50 [9]: > -4; Log IC50 [12]: > -4 |

— ChEMBL document CHEMBL1132918, “Synthesis and evaluation of tryprostatin B and demethoxyfumitremorgin C analogues” (J Med Chem, 2000)
